ChEMBL document CHEMBL3871266, “Synthesis and cytotoxic activity of novel A-ring cleaved ursolic acid derivatives in human non-small cell lung cancer cells” (Eur J Med Chem, 2016)
Activity calls are given as the source filed them. No cut-off for these calls is given here.

What was measured:
[1] = tested on: NCI-H460; test: Induction of apoptosis in human NCI-H460 cells expressing CTR5 gene assessed as necrotic cells at 4 uM measured after 72 hrs by Annexin V-Cy5/propidium iodide staining-based flow cytometry (reference value: 0.9%); type: functional
[2] = tested on: NCI-H460; test: Induction of apoptosis in human NCI-H460 cells expressing CTR5 gene assessed as late apoptotic cells at 4 uM measured after 72 hrs in presence of autophagy inhibitor chloroquine by Annexin V-Cy5/propidium iodide staining-based flow cytometry (reference value: 2.7%); type: functional
[3] = tested on: NCI-H460; test: Increase in Beclin1 level in human NCI-H460 cells expressing CTR5 gene at 3 to 5.5 uM measured after 24 hrs by Western blot analysis; type: functional, cell-based
Procedure, shortened: (§1)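 Cells were seeded at 3×10^5 (H460) or 4.2×10^5 (H322) per dish and treated 24h later with DMSO or a concentration series for 24h. Lysed in cold RIPA with phosphatase and protease inhibitors, then sonicated. 30 μg protein run on Bis-Tris gels and transferred to nitrocellulose or PVDF. Detection used infrared secondary antibodies on an Odyssey imager. Signal normalized to β-actin or GAPDH and to DMSO control; three independent experiments.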

[4] = tested on: NCI-H460; test: Induction of apoptosis in human NCI-H460 cells expressing CTR5 gene assessed as necrotic cells at 20 uM measured after 72 hrs by Annexin V-Cy5/propidium iodide staining-based flow cytometry (reference value: 0.9%); type: functional
[5] = tested on: NCI-H460; test: Induction of apoptosis in human NCI-H460 cells expressing CTR5 gene assessed as viable cells at 20 uM measured after 72 hrs by Annexin V-Cy5/propidium iodide staining-based flow cytometry (reference value: 94.6%); type: functional; conditions: NCI-H460, 72 h, read-out: Activity
[6] = Cytotoxicity against human NCI-H322 cells assessed as reduction in cell viability measured after 72 hrs by CellTiter-Blue cell viability assay; type: functional, cell-based; conditions: Homo sapiens, NCI-H322, 72 h; read-out: IC50
Procedure, shortened: (§2)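 Monolayer cultures in RPMI-1640 with 10% FBS at 37°C, seeded at 850 (H460 CTR5), 660 (H460 LKB1+/+) or 1780 (H322) cells/well so that the end point reaches 70–80% confluence. Treated 72h; vehicle 0.15% DMSO. CellTiter-Blue added until colour change (50–60, 80–90 or 100–120 min respectively), fluorescence read at 590 nm. IC50 by nonlinear regression; three independent experiments.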

[7] = tested on: NCI-H322; test: Induction of apoptosis in human NCI-H322 cells assessed as increase in cleaved PARP level at 3 to 5.5 uM measured after 24 hrs by Western blot analysis; type: functional, cell-based; procedure, shortened: as §1
[8] = molecular target: Serine/threonine-protein kinase mTOR (Homo sapiens) (UniProt P42345); test: Inhibition of mTOR in human NCI-H460 cells expressing CTR5 gene assessed as upregulation of EIF4E pS09 level; type: cell-based
[9] = tested on: NCI-H460; test: Induction of autophagy in human NCI-H460 cells expressing CTR5 gene assessed as acidic vesicular organelle formation at 3 uM measured after 72 hrs by acridine orange dye based flow cytometry (reference value: 91.2%); type: functional
[10] = tested on: NCI-H460; test: Induction of autophagy in human NCI-H460 cells expressing CTR5 gene assessed as acidic vesicular organelle formation at 4 uM measured after 72 hrs by acridine orange dye based flow cytometry (reference value: 91.2%); type: functional
[11] = Upregulation of Atg3 level in human NCI-H460 cells expressing CTR5 gene at 3.5 uM measured after 24 hrs by reverse-phase protein array method relative to control; type: functional, cell-based
[12] = Upregulation of Beclin1 level in human NCI-H460 cells expressing CTR5 gene at 3.5 uM measured after 24 hrs by reverse-phase protein array method relative to control; type: functional, cell-based
[13] = tested on: NCI-H460; test: Induction of apoptosis in human NCI-H460 cells expressing CTR5 gene assessed as viable cells at 4 uM measured after 72 hrs in presence of autophagy inhibitor chloroquine by Annexin V-Cy5/propidium iodide staining-based flow cytometry (reference value: 94.6%); type: functional; conditions: NCI-H460, 72 h, read-out: Activity
[14] = Downregulation of p62 level in human NCI-H460 cells expressing CTR5 gene at 3 to 5.5 uM measured after 24 hrs by Western blot analysis; type: functional, cell-based; procedure, shortened: as §1
[15] = tested on: NCI-H460; test: Induction of apoptosis in human NCI-H460 cells expressing CTR5 gene assessed as increase in cleavage of procaspase8 at 3 to 4.5 uM measured after 24 hrs by Western blot analysis; type: functional, cell-based; procedure, shortened: as §1
[16] = tested on: NCI-H460; test: Induction of apoptosis in human NCI-H460 cells expressing CTR5 gene assessed as downregulation of Bcl2 expression at 3 to 5.5 uM measured after 24 hrs by Western blot analysis; type: functional, cell-based; procedure, shortened: as §1
[17] = tested on: NCI-H460; test: Induction of autophagy in human NCI-H460 cells expressing CTR5 gene measured after 24 hrs by microarray method; type: functional, cell-based
[18] = molecular target: Serine/threonine-protein kinase mTOR (Homo sapiens) (UniProt P42345); test: Inhibition of mTOR in human NCI-H460 cells expressing CTR5 gene assessed as decrease in S6 phosphorylation at S235/236 site by reverse-phase protein array method relative to control; type: cell-based
[19] = Downregulation of p62 level in human NCI-H322 cells at 3 to 5.5 uM measured after 24 hrs by Western blot analysis; type: functional, cell-based; procedure, shortened: as §1
[20] = Upregulation of Atg7 level in human NCI-H460 cells expressing CTR5 gene at 3.5 uM measured after 24 hrs by reverse-phase protein array method relative to control; type: functional, cell-based
[21] = tested on: NCI-H460; test: Induction of apoptosis in human NCI-H460 cells expressing CTR5 gene assessed as early apoptotic cells at 5 uM measured after 72 hrs by Annexin V-Cy5/propidium iodide staining-based flow cytometry (reference value: 1.7%); type: functional
[22] = tested on: NCI-H460; test: Induction of apoptosis in human NCI-H460 cells expressing CTR5 gene assessed as late apoptotic cells at 4 uM measured after 72 hrs by Annexin V-Cy5/propidium iodide staining-based flow cytometry (reference value: 2.7%); type: functional
[23] = Cytotoxicity against human LKB1-positive NCI-H460 cells assessed as reduction in cell viability measured after 72 hrs by CellTiter-Blue cell viability assay; type: functional, cell-based; conditions: Homo sapiens, NCI-H460, 72 h; read-out: IC50; procedure, shortened: as §2
[24] = Cytotoxicity against human NCI-H460 spheroids expressing CTR5 gene assessed as reduction in cell viability measured after 96 hrs by CellTiter-Glo luminescence viability assay; type: functional, cell-based; conditions: NCI-H460, 96 h
Procedure, shortened: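 Spheroids grown in round-bottom ultralow-attachment wells, 495 (H460 CTR5) or 650 (H322) cells/well. Drug exposure 96h with DMSO vehicle. CellTiter-Glo added, shaken 20 min, left 10 min, then luminescence read. IC50 by nonlinear regression; three independent experiments.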

[25] = tested on: NCI-H460; test: Induction of apoptosis in human NCI-H460 cells expressing CTR5 gene assessed as early apoptotic cells at 4 uM measured after 72 hrs in presence of autophagy inhibitor chloroquine by Annexin V-Cy5/propidium iodide staining-based flow cytometry (reference value: 1.8%); type: functional
[26] = tested on: NCI-H460; test: Induction of apoptosis in human NCI-H460 cells expressing CTR5 gene assessed as necrotic cells at 5 uM measured after 72 hrs by Annexin V-Cy5/propidium iodide staining-based flow cytometry (reference value: 2.1%); type: functional
[27] = tested on: NCI-H460; test: Induction of apoptosis in human NCI-H460 cells expressing CTR5 gene assessed as viable cells at 5 uM measured after 72 hrs by Annexin V-Cy5/propidium iodide staining-based flow cytometry (reference value: 93%); type: functional; conditions: NCI-H460, 72 h, read-out: Activity

inhibition [8]: Active | inhibition [18]: 11.7%
Structure (SMILES): C=C(C)[C@@H]1CC[C@]2(C)[C@H](C[C@@H](F)C34OC(=O)[C@@]5(CC[C@@H](C)[C@H](C)[C@@H]35)CC[C@]42C)[C@@]1(C)CCC(=O)NCCC
Activity [1]: 3.6% | Activity [2]: 11.5% | Activity [3]: Active | Activity [4]: 0.9% | viability at 20 µM [5]: 94.3% | IC50 [6]: 3.3 µM | Activity [7]: Active | Activity [9]: 88.6% | Activity [10]: 66.7% | Activity [11]: 5.1% | Activity [12]: 5.6% | viability at 4 µM [13]: 77.4% | Activity [14]: Active | Activity [15]: Active | Activity [16]: Dose-dependent effect | Activity [17]: Active | Activity [19]: Active | Activity [20]: 4.5% | Activity [21]: 13.4% | Activity [22]: 11.5% | IC50 [23]: 4.4 µM | IC50 [24]: 5.5 µM | Activity [25]: 7.6% | Activity [26]: 5% | viability at 5 µM [27]: 51.9%
